In brackets after ≈: the same amount, converted by molar mass. Blank lines part the entries; values can stand above or below the compound they belong to. Activity calls are given as the source filed them. No cut-off for these calls is given here.
Experiments:
[1] = target: T1, Prostate-specific antigen (Homo sapiens, UniProt P07288); assay: Inhibition of recombinant human semen PSA using Mu-HSSKLQAMC as substrate preincubated for 15 mins followed by substrate addition by fluorescence based assay
T1 sequence (P07288 whole entry): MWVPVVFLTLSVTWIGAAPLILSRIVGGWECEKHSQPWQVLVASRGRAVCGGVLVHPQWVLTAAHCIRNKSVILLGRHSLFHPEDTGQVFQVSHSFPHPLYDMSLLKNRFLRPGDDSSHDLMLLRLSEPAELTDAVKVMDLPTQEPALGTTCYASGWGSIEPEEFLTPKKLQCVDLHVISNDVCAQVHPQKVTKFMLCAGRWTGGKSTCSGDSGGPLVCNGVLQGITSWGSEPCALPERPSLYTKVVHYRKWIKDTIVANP

[2] = target: T2, Prostate-specific antigen (Homo sapiens) (UniProt P07288); assay: Inhibition of recombinant human semen PSA at 0.000001 to 500 uM using Mu-HSSKLQAMC as substrate preincubated for 15 mins followed by substrate addition by fluorescence based assay; format: single protein; details: dose lower 1e-06 µM, dose upper 500.0 µM
T2 sequence (whole entry): T1 sequence (P07288 whole entry)
Method in brief: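 PSA inhibition in a biochemical assay. Compounds tested at 100 nM, 1 μM, 10 μM, 100 μM and 500 μM, plus a lower picomolar-level concentration. Compounds with no inhibition across this range were scored not active.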

[3] = Stability in DMEM/F-12 medium assessed as compound remaining at 10 uM after 8 hrs by LC-MS/MS analysis; format: physicochemical; details: read-out: Stability
Method in brief: (§1)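 Compound incubated in DMEM/F12 medium at 37 °C and sampled at 0, 8 and 24 h. Stability reported as percent of compound remaining.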

[4] = Stability in DMEM/F-12 medium assessed as compound remaining at 10 uM after 24 hrs by LC-MS/MS analysis; format: physicochemical; method in brief: as §1
[5] = target: Prothrombin (Homo sapiens, UniProt P00734); assay: Inhibition of thrombin (unknown origin) by fluorescence based assay
Method in brief: (§2)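 Protease inhibition measured in biochemical enzyme assays, with the result reported as Ki.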

[6] = Cytotoxicity against human Ect1/E6E7 cells incubated for 1 to 3 hrs by MTT assay; format: toxicity, cell-based; details: time 1-3 hrs
Method in brief: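 Ect1/E6E7 human ectocervical cells exposed to compound for 1 or 3 h, with viability read by MTT assay. Nonoxynol-9 served as the positive cytotoxic control.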

[7] = Inhibition of alpha-chymotrypsin (unknown origin) using N-Benzoyl-L-tyrosine ethyl ester as substrate preincubated for 5 mins followed by substrate addition and measured every 1 min for 10 mins by microplate reader assay; design: species or system Homo sapiens; method in brief: as §2
[8] = target: T3, Neutrophil elastase (Homo sapiens, UniProt P08246); assay: Inhibition of neutrophil elastase (unknown origin) using 7-amino-4-trifluoromethyl-coumarin based peptide as substrate measured for 1 hr by fluorescence based microplate reader assay; method in brief: as §2
T3 sequence (P08246 whole entry): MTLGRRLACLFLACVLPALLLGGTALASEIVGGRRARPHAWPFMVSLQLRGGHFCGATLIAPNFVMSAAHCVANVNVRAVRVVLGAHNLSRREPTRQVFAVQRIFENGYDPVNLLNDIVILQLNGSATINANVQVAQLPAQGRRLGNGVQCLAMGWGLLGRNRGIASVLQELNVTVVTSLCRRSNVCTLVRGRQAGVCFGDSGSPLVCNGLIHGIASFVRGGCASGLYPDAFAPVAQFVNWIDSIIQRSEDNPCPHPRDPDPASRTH

[9] = Aqueous solubility of compound incubated for 1 hr by HPLC analysis; format: physicochemical
[10] = Drug uptake in human HepG2 cells assessed as intracellular concentration per 10^9 cells at 10 uM incubated for 2 hrs by UHPLC-TSQ analysis; format: ADME, cell-based; details: hepg2, 2 h
Method in brief: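 HepG2 cells exposed to compound. Intracellular amount expressed as nmol per 10^9 cells, n = 4.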

SMILES: COc1ccc(C(=O)n2nc(-c3ccncc3)cc2N)cc1OC
- Ki [1]: 104 µM

SMILES: COc1ccc(Cn2nc(-c3cccnc3)nc2N)cc1OC
- inhibition [2]: inactive

SMILES: COc1ccc(C(=O)n2nc(-c3cccnc3)nc2N)cc1OC
- remaining at 8 h, 10 µM [3]: ~4%
- Stability [4]: Unstable

SMILES: COc1ccc(-c2cc(N)n(C(=O)c3ccc4[nH]cnc4c3)n2)cn1
- Ki [5]: 0.411 µM
- remaining at 8 h, 10 µM [3]: ~47%
- Activity [6]: Non-Toxic
- Ki [7]: 2.74 µM
- Ki [8]: 1180 µM
- Stability [4]: Unstable
- solubility at 1 h [9]: 27 µM (≈ 9.03 µg/mL)
- Drug uptake [10]: 3.41 nmol

SMILES: CNc1cc(-c2ccc(OC)nc2)nn1C(=O)c1ccc(OC)c(OC)c1
- inhibition [2]: inactive

SMILES: COc1ccc(-c2cc(N(C)C)n(C(=O)c3ccc(OC)c(OC)c3)n2)cn1
- inhibition [2]: inactive

Results, then the compound that gave them:

- inhibition [2]: inactive
SMILES: COc1cncc(-c2cc(N)n(C(=O)c3ccc(OC)c(OC)c3)n2)c1

- inhibition [2]: inactive
SMILES: Nc1n[nH]c(-c2cccnc2)n1

- Ki [1]: 308 µM
SMILES: COc1ccc(CC(=O)n2nc(-c3cccnc3)nc2N)cc1OC

- Ki [1]: 367 µM
SMILES: COc1ccc(-c2cc(N)n(C(=O)c3cc(OC)c(OC)c(OC)c3)n2)cn1

— ChEMBL document CHEMBL5614452, “Synthesis and Optimization of Small Molecule Inhibitors of Prostate Specific Antigen” (ACS Med Chem Lett, 2024)
